# The source made the active and inactive calls. The calls are words filed in the database; no cut-off is given here.
# Legend:
# [1] = target: Nucleotide-binding oligomerization domain-containing protein 2 (Homo sapiens, UniProt Q9HC29); assay: Antagonist activity at human NOD2 stably expressed in HEK293 cells co-expressing secreted alkaline phosphatase assessed as NF-kappaB induction by liquid handler-assisted reporter gene assay; type: cell-based
# [2] = target: T1, Nucleotide-binding oligomerization domain-containing protein 1 (Homo sapiens, UniProt Q9Y239); assay: Antagonist activity at human NOD1 stably expressed in HEK293 cells co-expressing secreted alkaline phosphatase assessed as NF-kappaB induction by liquid handler-assisted reporter gene assay; type: cell-based
# T1 sequence (Q9Y239 whole entry): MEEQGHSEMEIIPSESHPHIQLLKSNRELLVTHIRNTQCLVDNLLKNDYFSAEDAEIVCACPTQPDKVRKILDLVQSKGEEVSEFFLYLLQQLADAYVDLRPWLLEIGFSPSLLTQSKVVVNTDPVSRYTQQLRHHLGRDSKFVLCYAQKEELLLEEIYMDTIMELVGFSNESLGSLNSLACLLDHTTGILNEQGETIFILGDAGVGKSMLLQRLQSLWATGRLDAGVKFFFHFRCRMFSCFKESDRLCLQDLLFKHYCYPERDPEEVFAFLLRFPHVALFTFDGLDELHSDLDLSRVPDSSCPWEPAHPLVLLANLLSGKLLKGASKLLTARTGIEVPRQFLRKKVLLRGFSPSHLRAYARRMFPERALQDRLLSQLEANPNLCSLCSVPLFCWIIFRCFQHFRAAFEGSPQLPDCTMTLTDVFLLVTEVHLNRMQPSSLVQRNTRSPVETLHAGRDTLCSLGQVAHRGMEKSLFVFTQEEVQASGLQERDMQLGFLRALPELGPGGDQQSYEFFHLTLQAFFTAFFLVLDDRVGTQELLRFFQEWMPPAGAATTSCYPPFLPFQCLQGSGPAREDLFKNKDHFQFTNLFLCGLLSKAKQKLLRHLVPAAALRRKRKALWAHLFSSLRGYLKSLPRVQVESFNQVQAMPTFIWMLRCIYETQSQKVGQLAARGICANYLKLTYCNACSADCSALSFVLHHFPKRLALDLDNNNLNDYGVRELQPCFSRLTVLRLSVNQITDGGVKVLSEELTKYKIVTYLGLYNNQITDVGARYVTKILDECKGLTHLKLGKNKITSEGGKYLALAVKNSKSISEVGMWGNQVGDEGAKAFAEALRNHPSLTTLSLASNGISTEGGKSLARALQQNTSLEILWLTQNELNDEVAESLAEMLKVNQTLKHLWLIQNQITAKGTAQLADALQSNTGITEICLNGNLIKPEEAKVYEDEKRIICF
# [3] = target: T2, Toll-like receptor 8 (Homo sapiens) (UniProt Q9NR97); assay: Induction of TLR8-mediated IFN-gamma in human PBMC after 12 hrs by immunoassay
# T2 sequence (whole entry): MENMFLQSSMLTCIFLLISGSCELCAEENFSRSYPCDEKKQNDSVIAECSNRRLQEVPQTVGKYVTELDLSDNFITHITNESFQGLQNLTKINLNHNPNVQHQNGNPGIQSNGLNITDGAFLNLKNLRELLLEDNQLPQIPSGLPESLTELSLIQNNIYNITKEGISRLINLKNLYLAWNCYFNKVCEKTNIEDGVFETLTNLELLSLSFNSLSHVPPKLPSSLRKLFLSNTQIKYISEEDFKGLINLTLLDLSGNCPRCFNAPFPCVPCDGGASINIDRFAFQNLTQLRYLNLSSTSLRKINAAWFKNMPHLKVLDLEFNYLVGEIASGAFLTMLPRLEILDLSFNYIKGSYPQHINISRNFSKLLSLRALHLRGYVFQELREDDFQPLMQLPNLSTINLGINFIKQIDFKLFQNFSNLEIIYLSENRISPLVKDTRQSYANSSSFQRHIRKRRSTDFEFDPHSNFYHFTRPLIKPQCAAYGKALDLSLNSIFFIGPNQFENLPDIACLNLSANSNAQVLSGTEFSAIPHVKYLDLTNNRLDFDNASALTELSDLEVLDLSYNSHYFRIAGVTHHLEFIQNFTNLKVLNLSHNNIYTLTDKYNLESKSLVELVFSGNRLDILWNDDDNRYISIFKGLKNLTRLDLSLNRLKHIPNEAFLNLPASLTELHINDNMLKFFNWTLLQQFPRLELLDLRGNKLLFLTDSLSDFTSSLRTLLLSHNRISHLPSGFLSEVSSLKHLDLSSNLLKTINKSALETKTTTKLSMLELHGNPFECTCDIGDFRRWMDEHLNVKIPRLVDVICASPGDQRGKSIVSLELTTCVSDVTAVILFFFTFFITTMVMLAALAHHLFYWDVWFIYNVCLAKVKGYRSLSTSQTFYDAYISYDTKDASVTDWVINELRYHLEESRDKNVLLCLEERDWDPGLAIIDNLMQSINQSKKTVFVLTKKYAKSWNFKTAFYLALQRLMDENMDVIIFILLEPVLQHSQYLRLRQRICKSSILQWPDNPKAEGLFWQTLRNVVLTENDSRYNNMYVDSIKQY
# Procedure, shortened: (§1)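 Fresh PBMCs were isolated from venous blood on Ficoll-Hypaque gradients and plated at 10^5 cells in 100 µL per well. They were stimulated 12 h with graded compound concentrations. Centrifuged supernatants were assayed in duplicate by multiplexed analyte-specific cytokine bead array.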
# [4] = target: T2, Toll-like receptor 8 (Homo sapiens); assay: Induction of TLR8-mediated IL-12p40 in human PBMC after 12 hrs by immunoassay; procedure, shortened: as §1
# [5] = Upregulation of CD69 expression in human NK cells at 0.1 to 10 ug/ml measured after overnight incubation by flow cytometry; type: functional, cell-based
# Procedure, shortened: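 Heparin-anticoagulated whole blood from healthy volunteers was stimulated with graded concentrations at 37 °C overnight. It was then stained 30 min at 37 °C in the dark with CD3-PE, CD56-APC and CD69-PE-Cy7, followed by one-step erythrocyte lysis and fixation. NK cells were gated as CD3-CD56+ from 100,000 events. Values are means of duplicates from a representative experiment.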
# Sequence of Nucleotide-binding oligomerization domain-containing protein 2 (Q9HC29 whole entry, the tested form may be a part): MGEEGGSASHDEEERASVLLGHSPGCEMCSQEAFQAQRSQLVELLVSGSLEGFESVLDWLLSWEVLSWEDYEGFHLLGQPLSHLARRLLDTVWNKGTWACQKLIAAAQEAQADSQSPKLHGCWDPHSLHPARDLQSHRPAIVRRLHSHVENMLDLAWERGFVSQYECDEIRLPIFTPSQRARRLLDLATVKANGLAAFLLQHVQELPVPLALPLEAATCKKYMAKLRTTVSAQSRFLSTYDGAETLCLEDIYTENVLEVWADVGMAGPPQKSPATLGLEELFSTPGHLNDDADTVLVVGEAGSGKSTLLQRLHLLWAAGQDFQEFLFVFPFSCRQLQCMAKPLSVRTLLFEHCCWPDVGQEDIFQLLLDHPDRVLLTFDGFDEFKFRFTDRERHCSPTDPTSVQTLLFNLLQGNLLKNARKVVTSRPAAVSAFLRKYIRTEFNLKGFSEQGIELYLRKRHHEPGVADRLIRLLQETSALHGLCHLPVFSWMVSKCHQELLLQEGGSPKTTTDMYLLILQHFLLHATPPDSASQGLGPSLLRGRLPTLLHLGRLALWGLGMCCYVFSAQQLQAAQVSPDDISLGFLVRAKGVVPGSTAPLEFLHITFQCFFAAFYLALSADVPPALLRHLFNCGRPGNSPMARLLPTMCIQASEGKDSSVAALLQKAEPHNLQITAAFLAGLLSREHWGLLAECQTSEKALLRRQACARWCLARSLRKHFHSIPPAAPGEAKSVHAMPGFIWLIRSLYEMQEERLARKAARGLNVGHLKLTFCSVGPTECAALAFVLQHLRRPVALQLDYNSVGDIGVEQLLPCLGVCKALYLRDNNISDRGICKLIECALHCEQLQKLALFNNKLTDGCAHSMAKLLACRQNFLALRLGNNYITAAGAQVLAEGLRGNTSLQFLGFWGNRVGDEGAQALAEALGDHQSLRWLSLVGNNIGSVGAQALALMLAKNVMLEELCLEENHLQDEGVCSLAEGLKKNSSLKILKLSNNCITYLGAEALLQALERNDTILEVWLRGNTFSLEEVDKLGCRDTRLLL
SMILES,IC50 [1] [µM],IC50 [2] [µM],Activity [3],Activity [4],Activity [5]
CCCCCn1c(N)nc2c(Cc3ccccc3)cccc21,> 10,> 10,,,
CCCCCn1c(N)nc2c(-c3ccccc3)cccc21,> 10,> 10,,,
CCCCCn1c(N)nc2c(OCc3ccccc3)cccc21,> 10,> 10,,,
CCCCCn1c(N)nc2cc3ccccc3cc21,> 10,> 10,,,
CCCCCn1c(N)nc2c(C)cccc21,,,Active,Active,inactive
CCCCCn1c(N)nc2ccc3ccccc3c21,> 10,> 10,,,
CCCCCn1c(NC(C)=O)nc2ccccc21,> 10,> 10,,,
